hERG protect: shields human hERG channel from block by proarrhythmic agents; AID 1511; Q12809; activation (rescue from dofetilide block), less the hit threshold, % at 10 µM; CHO-hERG, FluxOR thallium flux, dofetilide IC70 present; 310,000 compounds, 0.51% hits;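 active = activation above the mean of controls blocked by dofetilide plus 5 SD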;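 also: thallium influx through hERG after potassium depolarization seen as dye fluorescence rise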
Target sequence (Q12809 whole entry, looked up): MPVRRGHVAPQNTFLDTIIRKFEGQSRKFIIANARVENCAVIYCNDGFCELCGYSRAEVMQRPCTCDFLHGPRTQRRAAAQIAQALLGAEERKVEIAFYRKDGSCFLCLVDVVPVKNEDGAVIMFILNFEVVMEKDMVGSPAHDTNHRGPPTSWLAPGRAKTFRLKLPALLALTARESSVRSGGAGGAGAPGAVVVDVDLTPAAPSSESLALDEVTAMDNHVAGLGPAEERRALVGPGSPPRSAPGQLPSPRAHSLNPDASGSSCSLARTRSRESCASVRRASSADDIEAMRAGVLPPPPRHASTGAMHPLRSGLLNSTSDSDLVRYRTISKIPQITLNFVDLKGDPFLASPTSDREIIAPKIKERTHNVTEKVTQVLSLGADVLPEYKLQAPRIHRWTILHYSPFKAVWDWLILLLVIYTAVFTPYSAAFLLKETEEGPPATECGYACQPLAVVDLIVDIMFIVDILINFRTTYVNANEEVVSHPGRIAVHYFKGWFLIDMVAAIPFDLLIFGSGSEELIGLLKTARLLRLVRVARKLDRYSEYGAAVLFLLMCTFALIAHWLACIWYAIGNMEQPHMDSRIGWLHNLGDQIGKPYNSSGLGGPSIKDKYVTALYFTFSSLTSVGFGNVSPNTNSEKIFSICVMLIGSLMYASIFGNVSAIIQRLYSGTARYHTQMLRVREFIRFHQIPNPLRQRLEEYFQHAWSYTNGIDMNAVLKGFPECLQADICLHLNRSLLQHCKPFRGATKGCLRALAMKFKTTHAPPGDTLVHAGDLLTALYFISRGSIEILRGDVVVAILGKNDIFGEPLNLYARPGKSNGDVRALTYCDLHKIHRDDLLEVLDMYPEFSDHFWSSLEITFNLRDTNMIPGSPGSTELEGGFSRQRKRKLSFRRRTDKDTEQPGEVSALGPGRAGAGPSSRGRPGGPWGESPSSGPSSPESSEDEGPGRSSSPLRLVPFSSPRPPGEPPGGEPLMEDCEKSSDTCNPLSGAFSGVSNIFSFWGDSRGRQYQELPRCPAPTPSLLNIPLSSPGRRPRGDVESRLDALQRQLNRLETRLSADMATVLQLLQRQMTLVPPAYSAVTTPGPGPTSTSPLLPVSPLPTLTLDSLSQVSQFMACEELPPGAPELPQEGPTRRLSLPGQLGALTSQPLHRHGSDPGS
KCNQ1 block: human KCNQ1 channel inhibition; CHO-K1 KCNQ1, FluxOR thallium flux fluorescence; stronger effect = higher value; 310,000 compounds, 1.3% hits; B-score at 10 µM; P51787;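 active = compounds whose thallium flux B-score, printed positive for inhibition, exceeds three library SD while starting fluorescence stays within three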;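 also: channel opened by potassium depolarization with thallium stimulus after 20 min compound exposure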
KCNQ1 pot: human KCNQ1 channel potentiation or activation | P51787 | CHO-K1 KCNQ1, thallium flux FluxOR fluorescence; stronger effect = higher value | B-score at 10 µM | 310,000 compounds, 0.35% hits | AID 2648;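 active = fluorescence ratio B-score, a plate-corrected score, at least three library SD, with initial intensity B-score within 5 SD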
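assay system = CHO-K1 cells stably expressing KCNQ1 | medium = assay buffer, equal DMSO in all wells | timing = 37 °C overnight plating, 90-min dark dye load, 20-min compound pretreatment | measured by = kinetic FluxOR thallium fluorescence, 10-s 1-Hz baseline, 110-s post-stimulus read | measure = fluorescence change relative to baseline, converted to B score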
KCNK9 block: human KCNK9 channel inhibition. Q9NPC2. HEK293 KCNK9, FluxOR thallium flux fluorescence; stronger effect = lower value. B-score at 10 µM. 310,000 compounds, 1.2% hits. AID 488922;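 active = ratio B-score over 3 SD below the library mean, with starting fluorescence within 5 SD of its mean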;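 also: negative B-score means less thallium flux so channel inhibition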
KCC2 mod: KCC2 (human) Cl- transport modulation; Q9H2X9; KCC2 cells, thallium flux FluoZin-2 fluorescence; B-score of Tl+ flux slope (higher = more flux/activation; lower = inhibition) at 10 µM; 190,000 compounds, 2.2% hits; AID 1456;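 active = thallium flux slope and its plate-corrected score both differing from the plate sample mean at a set confidence after two filtering rounds, in either direction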;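 also: slope of fluorescence scaled to starting intensity during 10 to 20 s after thallium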
KCNK3 block: human KCNK3 channel inhibition, primary screen; CHO-KCNK3 thallium flux, FluxOR fluorescence; stronger effect = lower value; 340,000 compounds, 0.84% hits; AID 602410; B-score at 10 µM; O14649;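 active = B-score under library mean minus 4 SD, starting fluorescence ratio at most library mean plus 5 SD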;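 also: more negative B-score means stronger inhibition of thallium flux through KCNK3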
Numbers without * were called inactive. Only some compounds are listed: those with a hit (about 4.1% of all), similar ones and a draw of the others.

For C[C@@H]1CC=C[C@H]2[C@H]1C(=O)N(Cc1ccccc1)[C@H]2c1ccc(F)c(Br)c1 the results were hERG protect -26, KCNQ1 block 10*, KCNQ1 pot inactive, KCNK9 block -19* and KCC2 mod -0.87.
For Cc1ccc(S(=O)(=O)NCCC2=CCCCC2)cc1 the results were KCNK3 block inactive.
Screening Cn1c(-c2c(N)n(C3CCCC3)c3nc4ccccc4nc23)nc2ccccc21 returned hERG protect -14, KCNQ1 block inactive, KCNQ1 pot inactive, KCNK9 block inactive, KCC2 mod 1.7 and KCNK3 block -11*.
`O=C(COC(=O)/C=C/c1ccc(F)cc1)NCc1ccco1` gave hERG protect 39*, KCNQ1 block inactive, KCNQ1 pot inactive, KCNK9 block inactive, KCC2 mod -0.86 and KCNK3 block inactive.
`O=C(NCc1cccnc1)Nc1cccc(F)c1` gave hERG protect -8, KCNQ1 block inactive, KCNQ1 pot inactive, KCNK9 block -7.8*, KCC2 mod 0.47 and KCNK3 block inactive.
For Cc1nc(C)c(C(=O)Nc2ccc(Oc3ccccc3)cc2)o1 the results were hERG protect -18, KCNQ1 block inactive, KCNQ1 pot inactive, KCNK9 block inactive, KCC2 mod -4* and KCNK3 block inactive.
CN(c1ccccc1)S(=O)(=O)c1cccc(NC(=O)C2=NN(c3ccccc3)C(=O)CC2)c1 was read as KCNK3 block inactive.
Screening COc1ccc(CNC(=S)Nc2ccc(F)c(Cl)c2)cc1OC returned hERG protect 4.9*, KCNQ1 block inactive, KCNQ1 pot inactive, KCNK9 block inactive, KCC2 mod 0.095 and KCNK3 block inactive.
`CN(CC(=O)NCCc1ccccc1)S(=O)(=O)c1cccc2nsnc12` gave hERG protect -9, KCNQ1 block inactive, KCNQ1 pot inactive, KCNK9 block inactive, KCC2 mod -0.7 and KCNK3 block inactive.
For Cc1ccc(NC(=S)Nc2ccc(Cl)c(Cl)c2)c(OC(F)F)c1 the results were hERG protect -35, KCNQ1 block 9*, KCNQ1 pot inactive, KCNK9 block inactive, KCC2 mod -0.076 and KCNK3 block inactive.
Screening CC(C)(Oc1ccc(Cl)cc1)C(=O)N/N=C/c1cn[nH]c1-c1ccccc1 returned hERG protect -6, KCNQ1 block inactive, KCNQ1 pot inactive, KCNK9 block -7.2*, KCC2 mod 0.37 and KCNK3 block inactive.
`CC(C)c1ccc(C2C3CSCC=C3C(C#N)=C(N)C2(C#N)C#N)cc1` (stereo not given) gave hERG protect -20, KCNQ1 block 12*, KCNQ1 pot inactive and KCNK9 block inactive.
For COc1ccc([C@H]2CC(=O)C=C(c3cc4ccccc4c4ccccc34)C2)cc1 the results were KCNK3 block inactive.
O=C(N/N=C/c1cc(Cl)cc([N+](=O)[O-])c1O)C1CC1 was read as hERG protect -18, KCNQ1 block inactive, KCNQ1 pot inactive, KCNK9 block inactive, KCC2 mod 0.13 and KCNK3 block inactive.
Screening Cc1cc(C)c2c(N)c(C(=O)c3ccc(Cl)cc3)sc2n1 returned hERG protect -3, KCNQ1 block inactive, KCNQ1 pot inactive, KCNK9 block inactive, KCC2 mod 0.95 and KCNK3 block inactive.
COc1ccccc1-c1nc(S(=O)(=O)c2ccc(Cl)cc2)c(N(C)C)o1 was read as hERG protect 5.4*, KCNQ1 block inactive, KCNQ1 pot inactive, KCNK9 block inactive, KCC2 mod -0.25 and KCNK3 block inactive.
`CCn1cc(CCC(=O)NCc2cccc(OC)c2OC)c2ccccc21` gave hERG protect 6.4*, KCNQ1 block inactive, KCNQ1 pot inactive, KCNK9 block inactive and KCNK3 block inactive.
CN(C)S(=O)(=O)c1ccc(NC(=S)NC(=O)c2ccc(Br)o2)cc1 was read as hERG protect -5, KCNQ1 block inactive, KCNQ1 pot inactive, KCNK9 block inactive and KCC2 mod 13*.
`CCOC(=O)Cn1ccc(NC(=O)c2ccc3c(c2)OCO3)n1` gave hERG protect -13, KCNQ1 block inactive, KCNQ1 pot inactive, KCNK9 block inactive and KCNK3 block inactive.
`O=C(Oc1c(-c2ccccc2)c(=O)n2c3c(cccc13)CC2)c1cccc([N+](=O)[O-])c1` gave hERG protect -11, KCNQ1 block 6*, KCNQ1 pot inactive, KCNK9 block inactive, KCC2 mod -2.7 and KCNK3 block inactive.
Screening COc1cccc(CC(=O)OC(C)C(=O)Nc2ccc(N3CCOCC3)cc2)c1 (stereo not given) returned hERG protect -13, KCNQ1 block inactive, KCNQ1 pot inactive, KCNK9 block inactive and KCNK3 block inactive.
`Cc1cccc(C(=O)NC(=S)NNC(=O)COc2c(C)cccc2C)c1` gave hERG protect 17*, KCNQ1 block inactive, KCNQ1 pot 13*, KCNK9 block inactive, KCC2 mod 37* and KCNK3 block inactive.
Screening O=C(CSc1nc(-c2ccc(F)cc2)cs1)NC(=O)NCc1ccco1 returned hERG protect 4.9*, KCNQ1 block inactive, KCNQ1 pot inactive, KCNK9 block inactive and KCNK3 block inactive.
COc1ccc2[nH]c(=O)c(CN(CC3CCCO3)C(=O)Nc3ccccc3OC)cc2c1 (stereo not given) was read as hERG protect -30, KCNQ1 block inactive, KCNQ1 pot inactive, KCNK9 block inactive, KCC2 mod 0.023 and KCNK3 block inactive.
Screening CC(C)NC(=NCc1ccc(Cl)cc1Cl)Nc1ccccc1 returned hERG protect -5, KCNQ1 block 6*, KCNQ1 pot inactive, KCNK9 block inactive and KCNK3 block inactive.
Screening COc1ccccc1/C=N/NC(=S)NCc1ccco1 returned hERG protect -11, KCNQ1 block inactive, KCNQ1 pot inactive, KCNK9 block inactive, KCC2 mod 4.3 and KCNK3 block inactive.
Screening CC(O)(CS(=O)(=O)Cc1ccccc1)c1ccccc1 (stereo not given) returned hERG protect -1, KCNQ1 block inactive, KCNQ1 pot inactive, KCNK9 block inactive and KCNK3 block inactive.
Cn1c(SCc2cccc(F)c2)nnc1-c1ccncc1 was read as hERG protect -4, KCNQ1 block inactive, KCNQ1 pot inactive, KCNK9 block inactive and KCNK3 block inactive.
`CCOC(=O)c1cnc(-n2nc(C)cc2C)nc1Nc1ccc(OC)cc1` gave hERG protect -13, KCNQ1 block inactive, KCNQ1 pot inactive, KCNK9 block inactive and KCNK3 block inactive.
COc1ccc(-c2nn(-c3ccccc3)cc2/C=C/C(=O)NCCCn2ccnc2)cc1OC was read as hERG protect -36, KCNQ1 block 7*, KCNQ1 pot inactive, KCNK9 block inactive, KCC2 mod -0.75 and KCNK3 block inactive.
`CC(C)(C)C(=O)NC(=C(Cl)Cl)P(=O)(O)O` gave KCC2 mod -3.8* and KCNK3 block inactive.
Screening Cc1nn(Cc2ccccc2)c(Cl)c1C(=O)OCc1nnc(-c2ccccc2)o1 returned hERG protect -17, KCNQ1 block inactive, KCNQ1 pot inactive, KCNK9 block inactive, KCC2 mod -0.6 and KCNK3 block inactive.
For CCOC(=O)CSc1nnc(CCCCCN2C(=O)c3cccc4cccc(c34)C2=O)o1 the results were hERG protect -12, KCNQ1 block inactive, KCNQ1 pot inactive, KCNK9 block inactive, KCC2 mod -3.6 and KCNK3 block inactive.

Screening data (PubChem)
